Results from ChEMBL document CHEMBL1137254, “Structurally simple, potent, Plasmodium selective farnesyltransferase inhibitors that arrest the growth of malaria parasites” (J Med Chem, 2006).

Experiments:
[1] = target: T1, Protein farnesyltransferase (PFT) (Plasmodium falciparum) (UniProt Q5EI73+Q5EI74); assay: Inhibition of Plasmodium falciparum PFT at 50 nM
[2] = target: T1, Protein farnesyltransferase (PFT) (Plasmodium falciparum); assay: Inhibition of Plasmodium falciparum PFT at 5 nM
[3] = Apparent permeability in Caco-2 cells; assay type: ADME, cell-based; conditions: human
[4] = target: T2, Protein farnesyltransferase (PFT) (Plasmodium falciparum, UniProt Q5EI73+Q5EI74); assay: Inhibition of Plasmodium falciparum PFT; assay type: protein-complex assay
T2 sequence (Q5EI73 whole entry): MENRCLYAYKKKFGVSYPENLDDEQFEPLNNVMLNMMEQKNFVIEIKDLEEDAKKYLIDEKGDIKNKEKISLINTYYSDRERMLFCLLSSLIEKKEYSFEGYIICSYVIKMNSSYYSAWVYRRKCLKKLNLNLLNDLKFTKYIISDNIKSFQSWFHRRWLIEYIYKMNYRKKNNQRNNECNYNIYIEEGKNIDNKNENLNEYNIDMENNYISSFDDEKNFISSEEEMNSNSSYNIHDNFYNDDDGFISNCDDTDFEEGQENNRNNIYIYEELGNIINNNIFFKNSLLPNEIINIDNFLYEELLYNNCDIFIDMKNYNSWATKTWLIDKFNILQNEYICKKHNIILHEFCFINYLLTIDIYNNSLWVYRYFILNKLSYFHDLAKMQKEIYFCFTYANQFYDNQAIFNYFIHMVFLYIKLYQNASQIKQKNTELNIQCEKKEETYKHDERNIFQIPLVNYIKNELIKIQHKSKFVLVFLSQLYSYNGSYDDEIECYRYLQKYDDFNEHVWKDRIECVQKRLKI
T2 sequence (Q5EI74 whole entry): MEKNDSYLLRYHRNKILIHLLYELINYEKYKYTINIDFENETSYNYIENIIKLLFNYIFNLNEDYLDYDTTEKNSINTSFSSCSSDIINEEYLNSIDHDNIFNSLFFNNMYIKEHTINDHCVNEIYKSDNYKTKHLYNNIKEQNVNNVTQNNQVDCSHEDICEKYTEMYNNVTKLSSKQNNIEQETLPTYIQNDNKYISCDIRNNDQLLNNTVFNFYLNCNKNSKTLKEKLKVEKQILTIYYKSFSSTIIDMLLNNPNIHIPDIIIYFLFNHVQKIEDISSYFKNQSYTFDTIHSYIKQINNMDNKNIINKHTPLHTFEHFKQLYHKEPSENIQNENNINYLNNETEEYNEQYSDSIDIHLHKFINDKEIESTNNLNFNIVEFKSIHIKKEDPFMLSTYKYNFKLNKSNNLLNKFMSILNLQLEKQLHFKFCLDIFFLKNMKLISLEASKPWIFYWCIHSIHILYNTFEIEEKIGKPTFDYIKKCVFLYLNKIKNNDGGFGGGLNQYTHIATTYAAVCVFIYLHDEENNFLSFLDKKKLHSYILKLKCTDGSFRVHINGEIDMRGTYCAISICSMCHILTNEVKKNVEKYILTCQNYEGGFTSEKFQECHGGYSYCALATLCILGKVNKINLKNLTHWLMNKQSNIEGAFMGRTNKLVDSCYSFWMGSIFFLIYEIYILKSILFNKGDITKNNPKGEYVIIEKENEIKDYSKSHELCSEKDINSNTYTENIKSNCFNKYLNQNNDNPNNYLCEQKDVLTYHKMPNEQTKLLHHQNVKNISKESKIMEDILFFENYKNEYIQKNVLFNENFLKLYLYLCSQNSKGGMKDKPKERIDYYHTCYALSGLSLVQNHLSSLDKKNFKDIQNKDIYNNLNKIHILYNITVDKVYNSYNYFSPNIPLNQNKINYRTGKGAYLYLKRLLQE

[5] = target: T1, Protein farnesyltransferase (PFT) (Plasmodium falciparum); assay: Selectivity for inhibition of Plasmodium falciparum PFT over rat PFT; assay type: protein-complex assay
[6] = Tmax in mouse at 50 mg/kg, po; assay type: ADME, organism-based; design: dose 50 mg/kg, route oral; conditions: in vivo
In short: (§1)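 Oral gavage at 50 mg/kg in 90% saline, 3% ethanol, 7% Tween; inhibitor concentration in plasma followed over 5 h. Values are averages of three animals per species (mice or rats). Reported parameters are AUC, Cmax, Tmax and elimination t1/2.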

Plasmodium falciparum [7] = assay: Inhibition of Plasmodium falciparum 3D7 growth as reduced [3H]hypoxanthine incorporation; assay type: functional; conditions: 3D7, 72 h, read-out: ED50 (the source's name)
In short: (§2)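 Inhibitor in DMSO was added to P. falciparum culture (0.5% parasitemia, 0.5% hematocrit) in RPMI-1640 with 20% human A+ plasma. Cultures were held 48 h at 37 °C under 5% CO2/5% O2/90% N2, then pulsed with [8-3H]hypoxanthine (0.3 μCi) for 24 h more. Cells were harvested and counted by β-scintillation. Background from uninfected RBCs was subtracted, with DMSO set as 100%. ED50 was obtained by linear regression.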

Plasmodium falciparum [8] = assay: Inhibition of Plasmodium falciparum K1 growth as reduced [3H]hypoxanthine incorporation; assay type: functional; conditions: K1, 72 h, read-out: ED50 (the source's name)
In short: as §2

[9] = Cmax in mouse at 50 mg/kg, po; assay type: ADME, organism-based; design: dose 50 mg/kg, route oral; conditions: in vivo
In short: as §1

[10] = AUC in mouse at 50 mg/kg, po; assay type: ADME, organism-based; design: dose 50 mg/kg, route oral; conditions: plasma
In short: as §1

[11] = Half life in mouse at 50 mg/kg, po; assay type: ADME, organism-based; design: dose 50 mg/kg, route oral; conditions: in vivo, read-out: beta t1/2
In short: as §1

Mus musculus = species: Mus musculus; assay: Half life in mouse liver microsome; assay type: ADME; conditions: microsomes
In short: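 Pooled female liver microsomes were preincubated at 37 °C for 10 min in phosphate buffer with MgCl2, EDTA, an NADPH regenerating system and glucose-6-phosphate dehydrogenase. Inhibitor was then added in DMSO. Samples were quenched with acetonitrile plus internal standard at set time points and frozen at −20 °C. Parent and metabolites were quantified by LC/MS to give t1/2.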

Compound	inhibition [1]	inhibition [2]	further results
Cn1cnc(S(=O)(=O)N(CCN(Cc2c[nH]cn2)c2ccc(Br)cc2)Cc2ccccc2)c1	80%	–	–
CC(C)C(=O)N(CCN(Cc1cncn1C)c1ccc(C#N)cc1)Cc1ccccc1	61%	0%	–
Cn1cnc(S(=O)(=O)N(CCN(Cc2cncn2C)c2ccc(C#N)cc2)Cc2cccnc2)c1	74%	18%	–
Cn1cnc(S(=O)(=O)N(CCN(Cc2cncn2C)c2ccc(C#N)cc2)CC2CCCCC2)c1	93%	63%	Papp [3]: 15 nm/s; IC50 [4]: 0.0045 µM; Selectivity ratio [5]: 1.7
Cn1cncc1CN(CCN(Cc1ccccc1)S(=O)(=O)c1ccccn1)c1ccc(C#N)cc1	95%	64%	Tmax [6]: 30 min
O=S(=O)(c1cccc2cccnc12)N(CCN(Cc1c[nH]cn1)c1ccccc1)Cc1ccccc1	0%	–	–
Cn1cnc(S(=O)(=O)N(CCN(Cc2cncn2C)c2ccc(C#N)cc2)Cc2ccc(-n3cccc3)cc2)c1	85%	39%	–
Cc1cccc(CN(CCN(Cc2cncn2C)c2ccc(C#N)cc2)S(=O)(=O)c2cn(C)cn2)c1	94%	61%	EC50 (Plasmodium falciparum [7]): 0.3 µM; EC50 (Plasmodium falciparum [8]): 1 µM
Cn1cnc(S(=O)(=O)N(CCN(Cc2cncn2C)c2ccc(C#N)cc2)Cc2ccncc2)c1	62%	22%	–
C=CCN(CCN(Cc1cncn1C)c1ccc(C#N)cc1)S(=O)(=O)c1cn(C)cn1	42%	1%	–
Cn1cncc1CN(CCN(Cc1ccccc1)S(=O)(=O)c1cccc2cccnc12)c1ccc(C#N)cc1	35%	14%	–
C=C(C)CN(CCN(Cc1cncn1C)c1ccc(C#N)cc1)S(=O)(=O)c1cn(C)cn1	77%	6%	–
Cn1cnc(S(=O)(=O)N(CCN(Cc2cncn2C)c2ccc(C#N)cc2)Cc2ccccn2)c1	93%	64%	IC50 [4]: 0.0021 µM
Cn1cnc(S(=O)(=O)N(CCN(Cc2cncn2C)c2ccc(C#N)cc2)CC2CCN(c3ncccn3)CC2)c1	96%	74%	–
Cn1cnc(S(=O)(=O)N(CCN(Cc2cncn2C)c2ccc(C#N)cc2)Cc2cccc(-c3ccccc3)c2)c1	93%	56%	–
Cn1cnc(S(=O)(=O)N(CCN(Cc2cncn2C)c2ccc(C#N)cc2)Cc2ccccc2)c1	98%	86%	Cmax [9]: 0.74 µM; Tmax [6]: 30 min; AUC [10]: 1870 nM·h; EC50 (Plasmodium falciparum [8]): 0.367 µM; half-life [11]: 95.9 min
Cn1cnc(S(=O)(=O)N(CCN(Cc2c[nH]cn2)c2ccccc2)Cc2ccccc2)c1	32%	–	–
Cn1cncc1CN(CCN(Cc1ccccc1)S(=O)(=O)c1ccccc1)c1ccc(C#N)cc1	69%	18%	IC50 [4]: 0.0089 µM; Selectivity ratio [5]: 1.5
Cc1ccc(CN(CCN(Cc2cncn2C)c2ccc(C#N)cc2)S(=O)(=O)c2cn(C)cn2)cc1	54%	45%	–
Cn1cnc(S(=O)(=O)N(CCN(Cc2cncn2C)c2ccc(C#N)cc2)Cc2ccc(C#N)cc2)c1	48%	24%	IC50 [4]: 0.095 µM; Selectivity ratio [5]: 3.7
Cn1cnc(S(=O)(=O)N(CCN(Cc2cncn2C)c2ccc(C#N)cc2)CC2CCN(C(=O)OC(C)(C)C)CC2)c1	96%	81%	–

Compound	inhibition [1]	inhibition [2]	further results
Cn1cnc(S(=O)(=O)N(CCN(Cc2cncn2C)c2ccc(C#N)cc2)Cc2cccc(-n3cccc3)c2)c1	74%	37%	EC50 (Plasmodium falciparum [7]): 2.5 µM; EC50 (Plasmodium falciparum [8]): 4 µM
Cn1cnc(S(=O)(=O)N(CCN(Cc2cncn2C)c2ccc(C#N)cc2)CCn2cccc2)c1	56%	11%	–
Cn1cnc(S(=O)(=O)N(CCN(Cc2cncn2C)c2ccc(C#N)cc2)CC2CCOCC2)c1	84%	28%	–
Cn1cnc(S(=O)(=O)N(CCN(Cc2cncn2C)c2ccc(C#N)cc2)Cc2cccc(C#N)c2)c1	89%	45%	EC50 (Plasmodium falciparum [7]): 0.35 µM; EC50 (Plasmodium falciparum [8]): 1.8 µM
CC(=O)N1CCC(CN(CCN(Cc2cncn2C)c2ccc(C#N)cc2)S(=O)(=O)c2cn(C)cn2)CC1	44%	8%	–
Cn1cnc(S(=O)(=O)N(CCN(Cc2cncn2C)c2ccc(Br)cc2)Cc2ccccc2)c1	95%	70%	IC50 [4]: 0.002 µM
Cn1cncc1CN(CCN(Cc1ccccc1)S(=O)(=O)c1cccs1)c1ccc(C#N)cc1	74%	17%	–
CN(C)c1cccc2c(S(=O)(=O)N(CCN(Cc3cncn3C)c3ccc(C#N)cc3)Cc3ccccc3)cccc12	29%	6%	IC50 [4]: 0.055 µM; Selectivity ratio [5]: 3.3
O=S(=O)(c1cccs1)N(CCN(Cc1c[nH]cn1)c1ccccc1)Cc1ccccc1	5%	–	–
CC(=O)N(CCN(Cc1cncn1C)c1ccc(C#N)cc1)Cc1ccccc1	56%	0%	–
CC(C)C(=O)N1CCC(CN(CCN(Cc2cncn2C)c2ccc(C#N)cc2)S(=O)(=O)c2cn(C)cn2)CC1	92%	57%	–
O=S(=O)(c1ccccc1)N(CCN(Cc1c[nH]cn1)c1ccccc1)Cc1ccccc1	7%	–	–
CN(C)c1cccc2c(S(=O)(=O)N(CCN(Cc3c[nH]cn3)c3ccccc3)Cc3ccccc3)cccc12	0%	–	–
Cn1cnc(S(=O)(=O)N(CCN(Cc2cncn2C)c2ccc(C#N)cc2)CC2CCNCC2)c1	5%	5%	–
Cn1cnc(S(=O)(=O)N(CCN(Cc2cncn2C)c2ccc(C#N)cc2)Cc2ccc(-c3ccccc3)cc2)c1	19%	10%	IC50 [4]: 0.24 µM; Selectivity ratio [5]: 3.7; T1/2 (Mus musculus): 3 min
Cc1ccccc1CN(CCN(Cc1cncn1C)c1ccc(-c2ccccc2)cc1)S(=O)(=O)c1cn(C)cn1	85%	49%	IC50 [4]: 0.008 µM; EC50 (Plasmodium falciparum [8]): 2.6 µM
Cn1cnc(S(=O)(=O)N(CCN(Cc2cncn2C)c2ccc(Br)cc2)Cc2ccccn2)c1	–	–	IC50 [4]: 0.0019 µM; Selectivity ratio [5]: 44
Cn1cnc(S(=O)(=O)N(CCN(Cc2cncn2C)c2ccc(C#N)cc2)CC(=O)NC(C)(C)C)c1	6%	4%	IC50 [4]: > 1 µM
C=C(Br)CN(CCN(Cc1cncn1C)c1ccc(C#N)cc1)S(=O)(=O)c1cn(C)cn1	80%	25%	–
O=S(=O)(c1ccc2ccccc2c1)N(CCN(Cc1c[nH]cn1)c1ccccc1)Cc1ccccc1	0%	–	–
